Laboratory results published in ChEMBL document CHEMBL1141931, “Synthesis and evaluation of new antimalarial phenylurenyl chalcone derivatives” (J Med Chem, 2005).

How the values were obtained:
Plasmodium falciparum [1] = assay: Inhibitory concentration against Plasmodium falciparum; format: functional, organism-based
How it was run: (§1)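 Chloroquine-resistant P. falciparum cultures were exposed to a range of compound concentrations for 48 h, starting at the ring stage. New ring forms were counted by FACS (flow cytometry), and parasitemia was compared with untreated controls to derive IC50.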

Mus musculus [2] = species: Mus musculus; assay: Inhibition of hemoglobin hydrolysis in mice (Mus musculus) infected with Plasmodium berghei at 100 uM; format: functional
[3] = biological target: T1, Histidine-rich protein PFHRP-II (Plasmodium falciparum) (UniProt P05227); details: Plasmodium berghei; 100 uM
T1 sequence (whole entry): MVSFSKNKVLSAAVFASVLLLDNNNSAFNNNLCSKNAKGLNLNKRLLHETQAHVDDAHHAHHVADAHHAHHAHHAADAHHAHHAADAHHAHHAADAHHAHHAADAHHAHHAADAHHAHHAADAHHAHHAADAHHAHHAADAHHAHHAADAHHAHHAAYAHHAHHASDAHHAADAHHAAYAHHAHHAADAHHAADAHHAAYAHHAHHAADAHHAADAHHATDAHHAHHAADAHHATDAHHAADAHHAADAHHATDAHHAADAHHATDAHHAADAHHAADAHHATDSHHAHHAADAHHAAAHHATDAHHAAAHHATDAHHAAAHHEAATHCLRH

Mus musculus [4] = species: Mus musculus; assay: Inhibition of hemoglobin hydrolysis in mice (Mus musculus) infected with Plasmodium berghei at 5 uM; format: functional
Falcipain 2 [5] = biological target: T2, Falcipain 2 (Plasmodium falciparum, UniProt Q9N6S8); assay: Inhibitory concentration against falcipain-2; No significant effect impaired solubility
T2 sequence (Q9N6S8 whole entry): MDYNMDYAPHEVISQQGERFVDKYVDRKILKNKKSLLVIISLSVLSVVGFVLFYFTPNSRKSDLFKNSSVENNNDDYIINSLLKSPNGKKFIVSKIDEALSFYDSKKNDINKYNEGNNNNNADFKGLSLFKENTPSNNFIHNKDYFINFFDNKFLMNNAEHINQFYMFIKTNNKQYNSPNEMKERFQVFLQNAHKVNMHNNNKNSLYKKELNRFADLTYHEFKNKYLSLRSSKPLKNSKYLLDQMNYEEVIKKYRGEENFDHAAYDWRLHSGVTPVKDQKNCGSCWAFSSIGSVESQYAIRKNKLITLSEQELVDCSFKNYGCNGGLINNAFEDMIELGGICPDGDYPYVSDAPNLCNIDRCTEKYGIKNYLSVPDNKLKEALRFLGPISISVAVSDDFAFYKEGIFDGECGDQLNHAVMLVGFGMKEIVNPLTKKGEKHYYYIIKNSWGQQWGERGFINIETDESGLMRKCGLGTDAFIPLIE

Plasmodium falciparum [6] = assay: Inhibitory concentration against Plasmodium falciparum in FACS; format: functional, organism-based; how it was run: as §1
Falcipain 2 [7] = biological target: T2, Falcipain 2; assay: Inhibitory concentration against recombinant Falcipain-2
Mus musculus [8] = species: Mus musculus; assay: Inhibition of hemoglobin hydrolysis in mice (Mus musculus) infected with Plasmodium berghei at 10 uM; format: functional

Structure (SMILES)	IC50 (Plasmodium falciparum [1]) [µM]	also measured
CCN(CC)CCCC(C)Nc1ccnc2cc(Cl)ccc12 (centres undefined) [CHLOROQUINE]	–	Inhibition (Mus musculus [2]): 5.15%; inhibition [3]: 86.6%
COc1ccc(/C=C/C(=O)c2cccc(NC(=O)Nc3ccccc3)c2)c(OC)c1	> 10	–
O=C(Nc1ccccc1)Nc1ccc(C(=O)/C=C/c2ccc(Cl)cc2)cc1	> 10	–
CN(C)c1ccc(/C=C/C(=O)c2cccc(NC(=O)Nc3ccccc3)c2)cc1	> 10	–
COc1ccc(/C=C/C(=O)c2ccc(NC(=O)Nc3ccc(OC)cc3)cc2)cc1	> 10	–
O=C(Nc1ccccc1)Nc1cccc(C(=O)/C=C/c2ccc(Cl)cc2Cl)c1	–	Inhibition (Mus musculus [4]): 60.72%; IC50 (Falcipain 2 [5]): No significant effect; IC50 (Plasmodium falciparum [6]): 2.14 µM
COc1ccc(/C=C/C(=O)c2ccc(NC(=O)Nc3ccc(Cl)cc3)cc2)c(OC)c1	> 10	–
COc1cc(/C=C/C(=O)c2ccc(NC(=O)Nc3ccccc3)cc2)cc(OC)c1OC	> 10	–
COc1ccc(NC(=O)Nc2ccc(C(=O)/C=C/c3ccc(F)cc3F)cc2)cc1	> 10	–
COc1ccc(NC(=O)Nc2ccc(C(=O)/C=C/c3ccc(OC)cc3OC)cc2)cc1	> 10	–
COc1cc(/C=C/C(=O)c2cccc(NC(=O)Nc3ccccc3)c2)cc(OC)c1OC	–	Inhibition (Mus musculus [4]): 51.45%; IC50 (Falcipain 2 [5]): No significant effect; IC50 (Plasmodium falciparum [6]): 1.76 µM
COc1ccc(NC(=O)Nc2ccc(C(=O)/C=C/c3ccc(Cl)cc3)cc2)cc1	> 10	–
O=C(Nc1ccc(Cl)cc1)Nc1ccc(C(=O)/C=C/c2ccc(F)cc2)cc1	> 10	–
O=C(Nc1ccc(Cl)cc1)Nc1ccc(C(=O)/C=C/c2ccc3c(c2)OCO3)cc1	–	IC50 (Falcipain 2 [7]): 2500 nM; IC50 (Plasmodium falciparum [6]): 10 µM
O=C(Nc1ccc(Cl)cc1)Nc1ccc(C(=O)/C=C/c2ccccc2)cc1	–	IC50 (Falcipain 2 [7]): 3800 nM; IC50 (Plasmodium falciparum [6]): 9 µM
O=C(Nc1ccc(Cl)cc1)Nc1ccc(C(=O)/C=C/c2ccc(F)cc2F)cc1	–	Inhibition (Mus musculus [4]): 33.04%; IC50 (Falcipain 2 [7]): 2600 nM; IC50 (Plasmodium falciparum [6]): 8 µM

Structure (SMILES)	IC50 (Plasmodium falciparum [1]) [µM]	also measured
CC(=O)N[C@@H](CC(C)C)C(=O)N[C@@H](CC(C)C)C(=O)N[C@H](C=O)CCCNC(=N)N [LEUPEPTIN]	–	Inhibition (Mus musculus [8]): 87.02%; IC50 (Falcipain 2 [7]): 5.8 nM; IC50 (Plasmodium falciparum [6]): 6.26 µM
COc1cccc(/C=C/C(=O)c2cccc(NC(=O)Nc3ccccc3)c2)c1OC	> 10	–
O=C(Nc1ccc(Cl)cc1)Nc1ccc(C(=O)/C=C/c2ccc(Cl)cc2Cl)cc1	–	Inhibition (Mus musculus [4]): 60.31%; IC50 (Falcipain 2 [7]): 2500 nM; IC50 (Plasmodium falciparum [6]): 5 µM
COc1ccc(NC(=O)Nc2ccc(C(=O)/C=C/c3ccc(F)cc3)cc2)cc1	> 10	–
COc1ccc(/C=C/C(=O)c2cccc(NC(=O)Nc3ccccc3)c2)cc1	> 10	–
O=C(Nc1ccc(Cl)cc1)Nc1ccc(C(=O)/C=C/c2ccc(Cl)cc2)cc1	–	IC50 (Falcipain 2 [7]): 2600 nM; IC50 (Plasmodium falciparum [6]): 10 µM
O=C(Nc1ccccc1)Nc1cccc(C(=O)/C=C/c2ccc3c(c2)OCO3)c1	> 10	–
COc1cc(/C=C/C(=O)c2ccc(NC(=O)Nc3ccc(Cl)cc3)cc2)cc(OC)c1OC	–	IC50 (Falcipain 2 [7]): 1800 nM; IC50 (Plasmodium falciparum [6]): 3 µM
CC(C)C[C@H](NC(=O)[C@H]1O[C@@H]1C(=O)O)C(=O)NCCCCN=C(N)N [E-64]	–	IC50 (Falcipain 2 [7]): 58 nM; IC50 (Plasmodium falciparum [6]): 2.5 µM
CC(C)CC(=O)N[C@H](C(=O)N[C@H](C(=O)N[C@@H](CC(C)C)[C@@H](O)CC(=O)N[C@@H](C)C(=O)N[C@@H](CC(C)C)[C@@H](O)CC(=O)O)C(C)C)C(C)C [PEPSTATIN]	–	Inhibition (Mus musculus [8]): 91.91%
COc1ccc(NC(=O)Nc2ccc(C(=O)/C=C/c3ccccc3)cc2)cc1	> 10	–
O=C(Nc1ccccc1)Nc1ccc(C(=O)/C=C/c2ccccn2)cc1	> 10	–
O=C(Nc1ccccc1)Nc1cccc(C(=O)/C=C/c2ccc(Br)cc2)c1	–	Inhibition (Mus musculus [4]): 66.58%; IC50 (Falcipain 2 [5]): No significant effect; IC50 (Plasmodium falciparum [6]): 2.1 µM
COc1ccc(/C=C/C(=O)c2ccc(NC(=O)Nc3ccc(Cl)cc3)cc2)cc1	> 10	–
Cc1ccc(/C=C/C(=O)c2cccc(NC(=O)Nc3ccccc3)c2)cc1	–	Inhibition (Mus musculus [4]): 74.93%; IC50 (Falcipain 2 [5]): No significant effect; IC50 (Plasmodium falciparum [6]): 2.74 µM

More lines, main results first:

IC50 (Plasmodium falciparum [1]) [µM]	Structure (SMILES)	also measured
> 10	O=C(Nc1ccccc1)Nc1cccc(C(=O)/C=C/c2ccc(Cl)cc2)c1	–
> 10	COc1ccc(/C=C/C(=O)c2ccc(NC(=O)Nc3ccccc3)cc2)c(OC)c1	–
> 10	O=C(Nc1ccccc1)Nc1ccc(C(=O)/C=C/c2ccc3c(c2)OCO3)cc1	–
> 10	COc1ccc(NC(=O)Nc2ccc(C(=O)/C=C/c3ccc4c(c3)OCO4)cc2)cc1	–
> 10	COc1ccc(NC(=O)Nc2ccc(C(=O)/C=C/c3ccc(Cl)cc3Cl)cc2)cc1	–
> 10	Cc1ccc(/C=C/C(=O)c2ccc(NC(=O)Nc3ccccc3)cc2)cc1	–
> 10	O=C(Nc1ccccc1)Nc1cccc(C(=O)/C=C/c2ccccc2)c1	–
> 10	O=C(Nc1ccccc1)Nc1ccc(C(=O)/C=C/c2ccc(Cl)cc2Cl)cc1	–
> 10	O=C(Nc1ccccc1)Nc1ccc(C(=O)/C=C/c2ccccc2)cc1	–
> 10	COc1ccc(NC(=O)Nc2ccc(C(=O)/C=C/c3cc(OC)c(OC)c(OC)c3)cc2)cc1	–
> 10	COc1ccc(NC(=O)Nc2ccc(C(=O)/C=C/c3ccc(C)cc3)cc2)cc1	–
> 10	Cc1ccc(/C=C/C(=O)c2ccc(NC(=O)Nc3ccc(Cl)cc3)cc2)cc1	–
> 10	O=C(Nc1ccccc1)Nc1ccc(C(=O)/C=C/c2ccc(F)cc2)cc1	–
> 10	O=C(Nc1ccccc1)Nc1cccc(C(=O)/C=C/c2ccc(F)cc2)c1	–
> 10	O=C(Nc1ccccc1)Nc1ccc(C(=O)/C=C/c2ccc(F)cc2F)cc1	–
> 10	O=C(Nc1ccccc1)Nc1cccc(C(=O)/C=C/c2ccc(F)cc2F)c1	–
> 10	COc1ccc(/C=C/C(=O)c2ccc(NC(=O)Nc3ccccc3)cc2)cc1	–
> 10	COc1ccc(/C=C/C(=O)c2cccc(NC(=O)Nc3ccccc3)c2)cc1OC	–
